# Screens deposited in PubChem BioAssay by several laboratories.
# Rows were chosen to be rich in hits. Some 2.1% of all compounds tested hit in one or more screens of this group.
# APJ antagonist = antagonists of human APJ apelin receptor; P35414; CHO-K1 APJ beta-arrestin complementation, luminescence; inhibition, % at 20 µM; actives 0.32% (n = 330,000); AID 2521;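 active = inhibition above about 40% at 20 µM, limit read from the data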;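 also: cells challenged with 10 nM apelin-13 agonist together with compound; plate controls were apelin-13 plus DMSO wells for no effect and DMSO wells lacking apelin-13 for full effect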
# EBI2 antag = antagonists of human EBI2 receptor; P32249; EBI2 beta-arrestin recruitment, luminescence, 7a,25-OHC stimulated; inhibition, % at 5 µM; actives 0.81% (n = 360,000); AID 651636; in the data active = inhibition above about 38%;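 also: enzyme fragment complementation signal reports receptor beta-arrestin coupling in cells; 0% = agonist plus DMSO wells and 100% = wells without agonist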
# Target sequence (P32249 whole entry, looked up, the tested form may be a part): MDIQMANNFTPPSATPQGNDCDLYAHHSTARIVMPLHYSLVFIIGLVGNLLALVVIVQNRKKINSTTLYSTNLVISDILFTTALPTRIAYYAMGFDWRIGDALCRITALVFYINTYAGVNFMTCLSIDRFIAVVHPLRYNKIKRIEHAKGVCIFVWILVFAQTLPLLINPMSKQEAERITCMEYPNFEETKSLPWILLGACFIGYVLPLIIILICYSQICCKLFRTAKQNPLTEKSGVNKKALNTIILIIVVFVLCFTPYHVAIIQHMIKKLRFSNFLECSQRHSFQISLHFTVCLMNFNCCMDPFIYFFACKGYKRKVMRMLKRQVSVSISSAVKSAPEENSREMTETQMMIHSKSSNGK
# CXCR6 block = CXCR6 (human) receptor inhibition | inhibition, % at 20 µM | actives 0.36% (n = 360,000) | O00574 | CHO-K1 PathHunter CXCR6 beta-arrestin, luminescence; in the data active = inhibition above about 34%, passing the limit was not always enough;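 also: antagonist mode with CXCL16 agonist at 10 nM final; 0% = 10 nM CXCL16 with DMSO and 100% = unstimulated wells without agonist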
# APJ ag = APJ receptor agonism; CHO-K1 APJ PathHunter beta-arrestin, luminescence; 0% DMSO wells, 100% apelin; activation, % at 20 µM; actives 0.11% (n = 330,000); P35414;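 active = activation more than six SD over the plate average, tested at 20 µM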;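 also: 0% = DMSO alone and 100% = apelin-13 at 10 nM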
#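 Assay system: engineered CHO-K1 APJ arrestin reporter cells; Amount: 1000 CHO-K1 reporter cells seeded per well; Dosing: one dose, 20 µM compound, 1% DMSO; Times: compound stimulation 90 min at 25 °C, detection 60 min; Measured by: luminescent beta-gal fragment complementation, chemiluminescent substrate; Read-out: APJ–arrestin association signal; Controls: DMSO vs Apelin-13 10 nM.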
# m5-HT2A agonist = mouse HTR2A agonism via beta-arrestin recruitment. activation, % at 7.6 µM. actives 0.66% (n = 360,000). P35363. CHO-K1 mHTR2A beta-arrestin complementation, luminescence; percent of 30 µM serotonin response;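 active = activation above a run cutoff, the mean activation of all tested compounds plus 3 SD, cut at about 14% in these data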;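 also: 0% = plate median of compound wells and 100% = 30 µM serotonin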
# CCR6 antag = CCR6 (human) receptor antagonism | actives 0.49% (n = 340,000) | inhibition, % at 20 µM | CHO-K1 CCR6 PathHunter beta-arrestin, luminescence, CCL20-stimulated | P51684;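 active = compounds whose inhibition of the agonist-driven luminescence signal at 20 µM reaches about 50%, limit read from the data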;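 also: cells stimulated with CCL20 at 14 nM final; plate controls were DMSO with CCL20 for no effect and DMSO without agonist for full effect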
# Target sequence (P51684 whole entry, looked up): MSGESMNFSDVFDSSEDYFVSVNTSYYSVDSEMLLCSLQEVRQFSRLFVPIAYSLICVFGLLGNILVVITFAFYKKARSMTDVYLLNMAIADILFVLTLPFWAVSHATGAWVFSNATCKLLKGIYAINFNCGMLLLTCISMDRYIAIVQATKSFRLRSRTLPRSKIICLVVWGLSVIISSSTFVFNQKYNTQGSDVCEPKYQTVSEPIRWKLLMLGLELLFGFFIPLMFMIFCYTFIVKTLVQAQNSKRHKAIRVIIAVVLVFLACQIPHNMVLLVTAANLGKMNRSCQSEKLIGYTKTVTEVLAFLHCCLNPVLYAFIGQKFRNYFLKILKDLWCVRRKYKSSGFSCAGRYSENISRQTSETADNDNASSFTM
# OPRM1 ag = counter-screen for mouse HTR2A agonists: human mu opioid receptor agonists; shares compounds with m5-HT2A agonist; actives 5.3% (n = 2,300); activation, % at 9.3 µM; U2OS OPRM1 beta-arrestin PathHunter, luminescence; DMSO 0%, DAMGO 9.3 µM 100%; AID 624380;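 active = mean activation above the mean of DMSO-only wells plus 3 SD, cut at about 0.5% in these data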
# HTR2A ag conf = confirmation of mouse HTR2A serotonin receptor agonists; shares compounds with m5-HT2A agonist; CHO-K1 PathHunter beta-arrestin recruitment, luminescence; DMSO 0%, 30 µM serotonin 100%; activation, % at 7.6 µM; actives 19% (n = 2,300);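 active = mean activation across triplicates above the hit threshold derived in the original primary screen, cut at about 15% in these data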
# An asterisk follows results filed as active; x = no result given; ! = repeats disagree.
SMILES,APJ antagonist,EBI2 antag,CXCR6 block,APJ ag,m5-HT2A agonist,CCR6 antag,OPRM1 ag,HTR2A ag conf
CCOC(=O)C1CCN(C(=O)CSCc2nc(-c3ccc(OCC)cc3)oc2C)CC1,4.8,-6.0,-5.7,5.3,16.2*,9.8,-0.5,-0.3
CC(=O)c1ccc(Oc2cnccn2)cc1,-8.3,-1.4,-0.3,-1.2,16.1*,-9.1,-0.5,-2.3
O=[N+]([O-])c1ccccc1N(S(=O)(=O)c1ccccc1)S(=O)(=O)c1ccccc1,x,11.6,11.4,x,1.1,20.0,x,x
Cc1ccc(C2CC(c3ccccc3)=NN2C(=O)CSc2nnc(-c3ccncc3)n2C)o1 (configuration not stated),10.3,1.1,4.0,3.9,3.8,-20.0,x,x
COc1ccc(NC(=O)CN(c2ccc(C(C)C)cc2)S(=O)(=O)c2c(C)noc2C)cc1OC,5.4,-7.1,-0.1,2.3,14.8*,-2.1,-0.5,-0.2
O=S1(=O)CC(N2CCN(Cc3ccccc3F)CC2)CN1Cc1cn(Cc2cccc(Cl)c2)nn1 (configuration not stated),x,-3.2,-0.8,x,14.9*,x,-0.6,3.3
COC(=O)CSc1[nH]c(=O)cc(C)c1C#N,23.3,-6.4,-9.9,-2.6,17.1*,-9.6,-0.5,-2.7
CCn1c(=S)[nH]c2c(=O)n(C)c(=O)n(C)c21,x,-7.1,-4.8,x,17.2*,14.8,0.3,3.4
Cc1ccc(CNC(=O)C2CC(=O)OC23CCCC3)c(C)c1 (configuration not stated),-10.0,14.2,7.3,-2.9,16.1*,-5.1,-0.3,0.8
CS(=O)(=O)N(CC(=O)NCCSc1ccccc1)c1ccc2c(c1)OCO2,0.2,21.9,11.3,-3.3,-9.0,9.9,x,x
Cc1ccc(S(=O)(=O)N2C[C@H]3[C@H]4C(=O)N(C)C(=O)[C@H]4CC(=O)[C@H]3[C@@H]2c2ccccc2F)cc1,x,-8.1,-1.3,x,0.3,x,x,x
O=C(Cn1c(C(=O)c2ccccc2)nc2ccccc21)c1ccc(Cl)cc1,x,-10.9,11.1,x,0.8,20.1,x,x
COCC(=O)N[C@H]1C=C[C@@H](CC(=O)OC)O[C@@H]1CO,x,-0.8,x,x,-5.1,x,x,x
CC1O[C@@H](O[C@H](C)CC[C@@H](C)O[C@H]2OC(C)[C@@H](O)C[C@H]2O)C(O)C[C@H]1O (some centres not stated),-8.8,-18.6,-8.4,9.2,-1.6,0.6,x,x
Cc1cccc(N2CCN(c3ccc(N4C(=O)CCCC4=O)cc3[N+](=O)[O-])CC2)c1C,8.4,19.2,-1.7,-4.4,-2.8,26.2,x,x
CC(C(=O)c1ccc(Br)cc1)[n+]1cccc2ccccc21 (configuration not stated),12.6,-0.3,-11.2,-2.4,-0.8,18.1,x,x
CCOc1ccc(-n2c(=S)sc3c(=O)[nH]c(SCC(=O)C(C)(C)C)nc32)cc1,3.9,3.8,3.1,-0.2,17.0*,-4.9,-0.7,0.4
CCCCCCn1cc(CN2CC(N3CCCC3)CS2(=O)=O)nn1 (configuration not stated),x,-1.9,-1.2,x,20.3*,x,-0.6,-4.3
CCC(C)NC(=O)C1CCN(S(=O)(=O)c2cc([N+](=O)[O-])ccc2Cl)CC1 (configuration not stated),-75.2,0.0,-9.3,7.4,24.1*,-6.9,0.2,-2.0
COc1ccc(C)cc1NC(=O)CCN1CCN(c2ccccc2F)CC1,-2.6,15.0,-0.4,0.2,18.0*,-2.4,-0.5,57.2*
NC(=O)CN1CCN(Cc2ccc3c(c2)OCO3)CC1,6.7,4.8,-3.9,-0.9,1.2,17.9,x,x
O=C(O/N=C1\C(=O)N(c2ccccc2)c2ccccc21)C1CC1,4.8,-4.1,-2.5,-2.5,-0.9,1.1,x,x
O=C(O)C1CCCCC1C(=O)NCCc1ccccc1 (configuration not stated),7.3,-1.8,2.1,-3.4,15.4*,-11.2,0.3,3.2
C=C(C)C(=O)OCC(O)COc1ccc(C(C)(C)c2ccc(OCC(O)COC(=O)C(=C)C)cc2)cc1 (configuration not stated),-7.0,2.3,-4.1,2.8,16.6*,15.1,0.0,2.2
O=C(NCC1CCCN1S(=O)(=O)c1cccs1)C(=O)Nc1ccc(F)cc1F (configuration not stated),-14.7,-9.6,-5.6,-2.4,2.9,15.5,x,x
SMILES,APJ antagonist,EBI2 antag,CXCR6 block,APJ ag,m5-HT2A agonist,CCR6 antag,OPRM1 ag,HTR2A ag conf
CC(=NNS(=O)(=O)c1cccc([N+](=O)[O-])c1)c1ccc(-n2ccnc2)cc1,2.7,-0.4,7.1,-0.7,15.3*,10.8,-0.7,-5.3
Cc1nc2ccc(NS(=O)(=O)c3ccc(F)cc3F)cc2s1,-9.9,-8.1,-10.0,-1.2,21.8*,-4.8,-0.4,-3.1
O=C([C@H](Cc1ccccc1)NS(=O)(=O)c1ccc(Cl)cc1)N1CC[C@@]2(O)CCCC[C@H]2C1,-6.1,-7.8,-4.7,1.4,17.4*,2.8,-0.7,-4.9
Cc1ccc(S(=O)(=O)NC(CC(=O)N2CCOCC2)c2ccco2)cc1 (configuration not stated),-2.7,-0.9,-7.7,-3.0,43.3*,-5.8,-0.7,-0.3
Cc1cc(-c2onc(C)c2C(=O)Oc2ccc(Cl)cc2)no1,21.4,4.7,1.7,-7.6,18.9*,10.9,-0.5,-4.3
CC1C(=O)N(Cc2cn(CCC3OCCCO3)nn2)CCS(=O)(=O)N1Cc1ccc(-c2ccncc2)cc1 (configuration not stated),x,-11.6,-0.9,x,4.9,x,x,x
O=C(COc1ccccc1Cl)N1CCNC1=O,-20.5,4.4,-0.2,-6.3,-5.1,-0.5,x,x
CC(=O)C1=C(O)C(=O)OC1c1ccc(Cl)cc1 (configuration not stated),15.9,-4.9,5.6,0.4,15.5*,0.3,-0.3,0.4
COc1ccc(OC)c(C2=Nn3c(nnc3-c3cc(OC)c(OC)c(OC)c3)SC2)c1,-4.1,24.2,5.9,-4.2,14.9*,15.1,-0.5,7.4
CCN(Cc1ccccc1)C(=O)C(=O)c1cn(CC(=O)N2CCCC2)c2ccccc12,1.3,12.7,2.9,-4.4,15.6*,5.9,-0.7,-3.5
Cc1ccc(S(=O)(=O)NCC(=O)N2CCCCC2)cc1,11.0,-3.5,-2.4,-3.6,14.5*,5.7,-0.7,-3.3
O=C(CSc1n[nH]c(-c2cccs2)n1)NCCc1ccccc1,3.9,0.8,-1.7,-0.5,-4.3,8.4,x,x
O=S(=O)(Nc1ccc2oc(-c3ccccc3)nc2c1)c1ccccc1,-3.7,2.8,2.5,-6.7,15.2*,13.4,0.3,4.5
CCCCN(C(=O)CCC(=O)Nc1cc(C)on1)C(C(=O)NC1CCCC1)c1ccc(OC)cc1 (configuration not stated),-2.1,4.8,6.4,0.6,3.7,7.2,x,x
COc1ccc(NC(=O)CSc2nc3ccccc3nc2N2CCOCC2)c(OC)c1,8.9,5.7,7.8,-2.5,15.6*,21.5,-0.6,-4.5
COc1ccc(NC(=O)CCNS(=O)(=O)c2ccc3[nH]c(=O)oc3c2)cc1Cl,-7.9,-6.8,4.8,0.7,21.6*,1.4,-0.3,3.1
